Results of several laboratories.
Each line is one published result; the experiments were not run side by side.
Observed: enzyme activity
ABL1: Tyrosine-protein kinase ABL1 (ABL1, Homo sapiens, UniProt P00519)

Cc1cnc(NC2CCOCC2)nc1-n1cnc(C(=O)NC(CN)c2cc(F)cc(Cl)c2)c1 (stereo not drawn)  remaining activity (ABL1; inhibitor; radiometric; 1 µM): 103%
Cc1ccc(NC(=O)c2ccc(C)c(C(F)(F)F)c2)cc1C#Cc1nn(C2CCC(O)CC2)c2ncnc(N)c12 (stereo not drawn)  remaining activity (Tyrosine-protein kinase ABL1 (ABL1, Homo sapiens, UniProt P00519, M351T); 10 µM): 0%
Cc1[nH]c(/C=C2\C(=O)Nc3ccc(F)cc32)c(C)c1C(=O)N[C@H]1CCN(C(=O)N(C)C)C1  remaining activity (ABL1; inhibitor; 0.1 µM): 104%
CCCOc1ccc(OC)c(F)c1C(=O)c1ccc(C(=O)N[C@@H]2CNC[C@H]2NC(=O)c2ccc3[nH]ncc3c2)cc1  remaining activity (ABL1; inhibitor; 10 µM): 80%
COc1cc(Nc2cnc(C#N)c(O[C@H](C)CN(C)C)n2)ncc1-c1cnn(C)c1  remaining activity (ABL1; inhibitor; radiometric; 1 µM): 83%
CCN(CC)c1ccc(C2=NNC(=O)CC2C)cc1[N+](=O)[O-] (stereo not drawn)  remaining activity (ABL1; inhibitor; 10 µM): 87%
O=C(Nc1cnn(-c2csc(C(=O)NC3COC3)c2)c1)Nc1ccccc1Cl  remaining activity (ABL1; inhibitor; 5 µM): 83.4%
CC(C)(C)c1nc(-c2cccc(NS(=O)(=O)c3c(F)cccc3F)c2F)c(-c2ccnc(N)n2)s1  remaining activity (ABL1; inhibitor; radiometric; 1 µM): 94%
CC(C)(O)[C@H]1CC[C@H](Nc2ccc3ncc(-c4cccc(C(F)(F)F)c4)n3n2)CC1  remaining activity (ABL1; inhibitor; 1 µM): 69.8%
